Results as given in publication PMC5987874 (The Journal of General Physiology, 2018).
Residue numbers refer to the chain shown, from its start. Where “and” joins values, the source holds several entries; their conditions need not be identical. Equal values may be shown once. Read-outs that look alike come from different tables or passages of the source.

Experiments:
Test in all cases: Whole-cell voltage clamp, Zn^2+ modulation of GAQ gating
Format in all cases: cell-based
[1] = molecular target: T1, human Hv1 E119A (E^1.58A) (Homo sapiens, UniProt Q96D96, E119A)
T1 sequence (Q96D96 1-273 E119A): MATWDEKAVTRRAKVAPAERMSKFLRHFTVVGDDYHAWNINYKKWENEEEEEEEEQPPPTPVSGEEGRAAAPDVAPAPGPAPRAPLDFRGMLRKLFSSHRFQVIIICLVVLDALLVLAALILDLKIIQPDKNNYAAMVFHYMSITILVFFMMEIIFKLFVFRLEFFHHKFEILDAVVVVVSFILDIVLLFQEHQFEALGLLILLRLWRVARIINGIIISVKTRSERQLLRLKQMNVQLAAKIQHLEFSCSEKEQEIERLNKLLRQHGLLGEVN
Summary of the method: (§1)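 Whole-cell patch clamp at ~21°C. Pipette and bath (mM): ~80 TMA-MeSO3, 100 Bis-Tris, 8 HCl, pH 6.5, 310–320 mOsm. ZnCl2 was diluted into bath solution and applied by gravity superfusion, at least 2 min per change. Test step voltage was set per construct from its V0.5. G_STEP = end-of-step current/(V−V_REV). Effect = 1 − G_Zn/G_control, fitted to the Hill equation. IC50 and nH are means ± SEM from separate cells. ΔpIC50 was tested by unpaired t test, P<0.05.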

[2] = molecular target: T2, human Hv1 E119H (E^1.58H) (Homo sapiens, UniProt Q96D96, E119H)
T2 sequence (Q96D96 1-273 E119H): T1 sequence (Q96D96 1-273 E119A) with A119H
Summary of the method: as §1

human Hv1 E119H-H193A = molecular target: T3, human Hv1 E119H-H193A (Homo sapiens, UniProt Q96D96, E119H/H193A)
T3 sequence (Q96D96 1-273 E119H/H193A): T1 sequence (Q96D96 1-273 E119A) with A119H, H193A
Summary of the method: as §1

[3] = molecular target: T4, human Hv1 D123H (D^1.62H) (Homo sapiens, UniProt Q96D96, D123H)
T4 sequence (Q96D96 1-273 D123H): T1 sequence (Q96D96 1-273 E119A) with A119E, D123H
Summary of the method: as §1

[4] = molecular target: T5, human Hv1 D130H (D^1.69H) (Homo sapiens, UniProt Q96D96, D130H)
T5 sequence (Q96D96 1-273 D130H): T1 sequence (Q96D96 1-273 E119A) with A119E, D130H
Summary of the method: as §1

[5] = molecular target: T6, human Hv1 H140A-D185H-H193A (Homo sapiens, UniProt Q96D96, D185H/H140A/H193A)
T6 sequence (Q96D96 1-273 H140A/D185H/H193A): T1 sequence (Q96D96 1-273 E119A) with A119E, H140A, D185H, H193A
Summary of the method: as §1

[6] = VSTEP 120 mV, calculated as log (IC50)
[7] = read-out: IC50, fit of the mean data to a Hill function, Fig. 3C
[8] = VSTEP 100 mV, calculated as log (IC50)

Mean ΔpIC50 = (pIC50_1 - pIC50_2) ([1]; E119A vs WT): −0.28
nH, fit of the mean data to a Hill function ([1]; Fig. 3C): 0.8
Hill value ([1]; VSTEP 120 mV): 0.80
pIC50 [1, 6]: 5.16
IC50 [1, 7]: 6.7 µM
Mean ΔpIC50 = (pIC50_1 - pIC50_2) ([2]; E119H vs WT): 0.8 and 0.77
nH, fit of the mean data to a Hill function ([2]; Fig. 3C): 0.9
Hill value ([2]; VSTEP 100 mV): 1.08
pIC50 [2, 8]: 6.22
IC50 [2, 7]: 0.6 µM
Mean ΔpIC50 = (pIC50_1 - pIC50_2) (human Hv1 E119H-H193A; E119H-H193A vs H193A): 1.38
nH, fit of the mean data to a Hill function (human Hv1 E119H-H193A; Fig. 4A): 0.7
Hill value (human Hv1 E119H-H193A; VSTEP 100 mV): 0.86
pIC50 (human Hv1 E119H-H193A; [8]): 5.45
IC50 (human Hv1 E119H-H193A; read-out: IC50, fit of the mean data to a Hill function, Fig. 4A): 4.2 µM
Mean ΔpIC50 = (pIC50_1 - pIC50_2) ([3]; D123H vs WT): 0.11
nH, fit of the mean data to a Hill function ([3]; Fig. 4B): 0.8
Hill value ([3]; VSTEP 80 mV): 0.95
pIC50 ([3]; VSTEP 80 mV, calculated as log (IC50)): 5.56
IC50 ([3]; read-out: IC50, fit of the mean data to a Hill function, Fig. 4B): 2.5 µM
IC50 ([3]; read-out: Mean IC50 @ VSTEP, VSTEP 80 mV, pH 6.5, mean of fits in separate cells): 4.3 µM
Mean ΔpIC50 = (pIC50_1 - pIC50_2) ([4]; D130H vs WT): 0.22
nH, fit of the mean data to a Hill function ([4]; Fig. 4C): 0.7
Hill value ([4]; VSTEP 120 mV): 0.95
pIC50 [4, 6]: 5.67
IC50 ([4]; read-out: IC50, fit of the mean data to a Hill function, Fig. 4C): 2.4 µM
Mean ΔpIC50 = (pIC50_1 - pIC50_2) ([5]; H140A-D185H-H193A vs H140A-H193A): 0.38
Hill value ([5]; VSTEP 100 mV): 1.05
pIC50 [5, 8]: −3.15
Compound: [Cl-].[Cl-].[Zn+2] [Zn^2+, ZnCl2]
